Measured values from ChEMBL document CHEMBL1125590, “Purine and 1-deazapurine ribonucleosides and deoxyribonucleosides: synthesis and biological activity” (J Med Chem, 1991).

Columns and labels:
[1] = system: L1210; assay: Compound was tested for its antitumor activity to inhibit 50% of tumor cell growth in mouse leukemia L1210 cell lines.; format: functional; details: read-out: ID50 (the source's name)
Outline: (§1)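 L1210 and P388 murine leukemia cells were kept in RPMI 1640 with 10% fetal calf serum, penicillin and streptomycin, plus 1 mM β-mercaptoethanol added at 1% (L1210) or 2% (P388). Stocks were 1 mg/mL in 5% DMSO, diluted in water (0.5% DMSO at the top dose). Cells were plated at 3×10^4/mL and treated immediately for 72 h, then Coulter-counted as % of control; IC50 was taken from concentration–response curves.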

[2] = biological target: T1, Adenosine deaminase (Bos taurus, UniProt P56658); assay: Compound was tested for the inhibition of Adenosine deaminase from calf intestine; NA indicates not active
T1 sequence (P56658 whole entry): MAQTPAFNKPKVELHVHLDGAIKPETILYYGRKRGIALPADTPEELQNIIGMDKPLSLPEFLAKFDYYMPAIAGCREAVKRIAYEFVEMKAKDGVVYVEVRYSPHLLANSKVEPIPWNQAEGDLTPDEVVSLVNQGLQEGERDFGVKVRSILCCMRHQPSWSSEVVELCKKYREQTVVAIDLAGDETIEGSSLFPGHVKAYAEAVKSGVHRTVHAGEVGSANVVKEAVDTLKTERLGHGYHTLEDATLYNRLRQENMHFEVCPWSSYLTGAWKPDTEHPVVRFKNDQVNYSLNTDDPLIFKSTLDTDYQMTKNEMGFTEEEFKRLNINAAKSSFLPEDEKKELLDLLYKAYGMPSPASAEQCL

[3] = system: P388; assay: Compound was tested for its antitumor activity to inhibit 50% of tumor cell growth in mouse leukemia P388 cell lines.; format: functional; details: read-out: ID50 (the source's name); outline: as §1
[4] = biological target: T1, Adenosine deaminase; assay: Compound was tested for the inhibition of Adenosine deaminase from calf intestine.

Compound | IC50 [1] [µM] | Ki [2] | IC50 [3] [µM] | Ki [4] [µM]
O=[N+]([O-])c1cc(Cl)nc2c1ncn2C1O[C@H](CO)[C@@H](O)[C@H]1O (stereo partly specified) | 0.9 | Not Active | 1.5 | –
Cc1ccc(C(=O)OC[C@H]2O[C@@H](n3cnc4c(NO)ccnc43)C[C@@H]2OC(=O)c2ccc(C)cc2)cc1 | 22.5 | – | 16.9 | 5.3
Nc1ncnc2c1ncn2[C@@H]1O[C@H](CO)[C@@H](O)[C@@H]1O [VIDARABINE] | 21.7 | – | 16.8 | –
Cc1ccc(C(=O)OC[C@H]2O[C@@H](n3cnc4c(NO)cc(Cl)nc43)C[C@@H]2OC(=O)c2ccc(C)cc2)cc1 | 4.8 | Not Active | 4.3 | –
OC[C@H]1O[C@@H](n2cnc3c(NO)ccnc32)C[C@@H]1O | > 100 | – | 67.6 | 0.27
OC[C@H]1OC(n2cnc3c(NO)cc(Cl)nc32)[C@H](O)[C@@H]1O (stereo partly specified) | 91 | – | 60 | 69
Cc1ccc(C(=O)OC[C@H]2O[C@@H](n3cnc4c(NO)nc(Cl)nc43)C[C@@H]2OC(=O)c2ccc(C)cc2)cc1 | 4.9 | Not Active | 10.4 | –
OC[C@H]1OC(n2cnc3c(NO)nc(Cl)nc32)[C@H](O)[C@@H]1O (stereo partly specified) | 94.4 | Not Active | 75.5 | –
OC[C@H]1O[C@@H](n2cnc3/c(=N\O)[nH]cnc32)[C@H](O)[C@@H]1O | 3.1 | – | 1.6 | –
O=[N+]([O-])c1ccnc2c1ncn2[C@H]1C[C@H](O)[C@@H](CO)O1 | 14.9 | Not Active | 20.6 | –
OC[C@H]1O[C@@H](n2cnc3c(NO)ccnc32)[C@H](O)[C@@H]1O | 5.3 | – | 4.9 | 1.2
